Columns and labels:
[1] = target: Cathepsin S (Homo sapiens, UniProt P25774); assay: Inhibition of human cathepsin-S
[2] = target: T1, Cathepsin K (Homo sapiens, UniProt P43235); assay: Inhibition of human cathepsin-K
T1 sequence (P43235 whole entry): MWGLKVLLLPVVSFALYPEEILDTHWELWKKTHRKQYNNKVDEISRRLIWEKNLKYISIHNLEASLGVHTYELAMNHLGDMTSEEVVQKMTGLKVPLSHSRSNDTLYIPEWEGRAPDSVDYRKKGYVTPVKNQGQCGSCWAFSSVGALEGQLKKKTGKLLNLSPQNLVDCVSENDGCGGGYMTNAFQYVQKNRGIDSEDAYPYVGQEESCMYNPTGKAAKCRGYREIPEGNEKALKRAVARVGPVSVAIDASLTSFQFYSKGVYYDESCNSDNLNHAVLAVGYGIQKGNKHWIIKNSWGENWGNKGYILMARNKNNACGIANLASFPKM
How it was run: (§1)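 Human cathepsin B and K activity measured with a SensoLyte 520 cathepsin activity assay kit; LHVS as pan-cathepsin positive control.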

[3] = target: Cathepsin B (Homo sapiens, UniProt P07858); assay: Inhibition of human cathepsin-B; how it was run: as §1

Chain of Cathepsin S (P25774 whole entry): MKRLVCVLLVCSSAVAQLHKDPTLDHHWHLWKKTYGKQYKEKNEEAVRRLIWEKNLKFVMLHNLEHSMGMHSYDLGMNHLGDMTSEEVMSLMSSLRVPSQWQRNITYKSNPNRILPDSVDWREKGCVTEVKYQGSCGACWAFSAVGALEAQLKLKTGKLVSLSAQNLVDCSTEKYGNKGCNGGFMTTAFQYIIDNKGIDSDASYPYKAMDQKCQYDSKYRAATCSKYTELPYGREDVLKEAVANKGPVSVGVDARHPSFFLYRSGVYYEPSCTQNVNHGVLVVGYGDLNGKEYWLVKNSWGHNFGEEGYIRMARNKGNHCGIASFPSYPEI

SMILES | IC50 [1] [nM] | IC50 [2] [nM] | IC50 [3] [nM]
CCC(NC(=O)[C@@H]1C[C@@H](S(=O)(=O)c2ccccc2)CN1C(=O)c1cccnc1)C(=O)c1nc2ccccc2o1 (some centres not stated) | 3.5 |  | 
CCC(NC(=O)[C@@H]1C[C@@H](S(=O)(=O)c2ccccc2)CN1C(=O)C1CCCCC1)C(=O)c1nc2ccccc2o1 (some centres not stated) | 3.3 | > 10000 | > 10000
CC[C@@H](NC(=O)[C@@H]1C[C@@H](S(=O)(=O)c2ccccc2)CN1C(C)=O)C(=O)c1nc2ccccc2o1 | 4.3 |  | 
CCC(NC(=O)[C@@H]1C[C@@H](Sc2ccccc2)CN1C(C)=O)C(=O)c1nc2ccccc2o1 (some centres not stated) | 20.7 |  | 
CC(C)C[C@@H](NC(=O)N1CCOCC1)C(=O)N[C@@H](/C=C/S(=O)(=O)c1ccccc1)CCc1ccccc1 | 1.9 | 4 | 3
CCC(NC(=O)[C@@H]1C[C@@H](S(=O)(=O)c2ccccc2)CN1S(C)(=O)=O)C(=O)c1nc2ccccc2o1 (some centres not stated) | 3.5 |  | 
CC(=O)N1C[C@H](S(=O)(=O)c2ccccc2)C[C@H]1C(=O)NC(C)C(=O)c1nc2ccccc2o1 (some centres not stated) | 18.1 |  | 
CCC(NC(=O)[C@@H]1C[C@@H](S(=O)(=O)c2ccccc2)CN1C(=O)c1ccc(Cl)cc1)C(=O)c1nc2ccccc2o1 (some centres not stated) | 2 |  | 
CCC(NC(=O)[C@@H]1C[C@@H](S(=O)(=O)c2ccccc2)CN1CC(C)=O)C(=O)c1nc2ccccc2o1 (some centres not stated) | 45.4 |  | 
CCC(NC(=O)[C@@H]1C[C@@H]([S@](=O)c2ccccc2)CN1C(C)=O)C(=O)c1nc2ccccc2o1 (some centres not stated) | 83.7 |  | 
CCC(NC(=O)[C@@H]1C[C@@H](S(=O)(=O)c2ccccc2)CN1C(=O)c1ccc(-c2ccccc2)cc1)C(=O)c1nc2ccccc2o1 (some centres not stated) | 4.1 | > 10000 | > 10000
CCC(NC(=O)[C@@H]1C[C@@H](S(=O)(=O)c2ccccc2)CN1C(=O)N1CCCC1)C(=O)c1nc2ccccc2o1 (some centres not stated) | 3.7 |  | 
CC(=O)N1C[C@H](S(=O)(=O)c2ccccc2)C[C@H]1C(=O)NC(Cc1ccccc1)C(=O)c1nc2ccccc2o1 (some centres not stated) | > 100 |  | 
CCC(NC(=O)[C@@H]1C[C@@H](S(=O)(=O)c2ccccc2)CN1C(=O)CCOC)C(=O)c1nc2ccccc2o1 (some centres not stated) | 3.3 |  | 
CCC(=O)N1C[C@H](S(=O)(=O)c2ccccc2)C[C@H]1C(=O)NC(CC)C(=O)c1nc2ccccc2o1 (some centres not stated) | 3.1 |  | 
CCC(NC(=O)[C@@H]1C[C@@H](S(=O)(=O)c2ccccc2)CN1C(=O)C(C)C)C(=O)c1nc2ccccc2o1 (some centres not stated) | 2.4 |  | 

From ChEMBL document CHEMBL2380281, “Synthesis of proline analogues as potent and selective cathepsin S inhibitors” (Bioorg Med Chem Lett, 2013)
